# Experimental data taken from PubChem BioAssay AID540281 (Sanford-Burnham Center for Chemical Genomics, 2011).
# The campaign covered roughly 2,500 compounds. About 1,500 (60%) were called active. The set was probably picked from earlier hits. This is one part of a sample in which actives are shown more often than they occur.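 The calls were made as follows: active = inhibition of at least 30% at 20 µM; inactive = the rest.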
# Molecular target: Carboxy-terminal domain RNA polymerase II polypeptide A small phosphatase 1 (Homo sapiens) (UniProt Q9GZU7)
# Experiment: Scp-1 phosphatase inhibitors, retest, confirmation, biochemical, colorimetric, single concentration (AID 540281);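 also: plate controls were DMSO with enzyme for no effect and buffer wells lacking enzyme for full effect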
# Settings: recombinant SCP-1 catalytic domain, phosphate release, malachite green absorbance; at 20 µM; hits give high values
# Summary of the method: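 Test system: SCP-1 enzyme, residues 76-261; buffer or medium: Tris acetate pH 5.5 buffer with Mg2+ and detergent; also added: Phosphorylated 17-mer peptide as phosphatase substrate; compound dosing: single point at 20 µM, 1% DMSO; incubation: Enzyme–substrate reaction 45 min, room temperature; detection: colorimetric absorbance at 630 nm of released free orthophosphate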
# Sequence of Carboxy-terminal domain RNA polymerase II polypeptide A small phosphatase 1 (Homo sapiens) (Q9GZU7 76-261 limits assumed): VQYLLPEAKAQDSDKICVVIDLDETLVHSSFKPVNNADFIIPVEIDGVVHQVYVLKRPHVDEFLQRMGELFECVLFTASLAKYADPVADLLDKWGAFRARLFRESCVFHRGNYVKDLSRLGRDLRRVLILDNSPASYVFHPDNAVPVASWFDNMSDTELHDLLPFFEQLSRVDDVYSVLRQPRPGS
row,Structure (SMILES),inhibition
1,O=C(O)CCn1cc(C=C2C(=O)NC(=S)NC2=O)c(-c2cccc(Br)c2)n1,40% (active)
2,COc1ccccc1N=C1SCCCN1C,81.9% (active)
3,O=c1[nH]c(=O)n(CCc2ccc(F)cc2)c(O)c1/C=N/N1CCCCC1,34.8% (active)
